Experimental findings from article PMC10925177 (bioRxiv, 2024) are described below.

One data set concerns 22Rv1 cells. Put plainly: Clonogenicity assay in 22Rv1 cells. In kind it is cell-based. Particulars: 8 days treatment, crystal violet. The method, boiled down: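 22Rv1 cells were seeded at 50,000 per well in 6-well plates. They were treated continuously with the test compound at the indicated concentrations for 8 days, then stained with 0.5% crystal violet. Three independent biological experiments were run.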

The target of a further data set is T1, SET7/9 (Homo sapiens, UniProt Q8WTS6).
T1 sequence (Q8WTS6 1-366): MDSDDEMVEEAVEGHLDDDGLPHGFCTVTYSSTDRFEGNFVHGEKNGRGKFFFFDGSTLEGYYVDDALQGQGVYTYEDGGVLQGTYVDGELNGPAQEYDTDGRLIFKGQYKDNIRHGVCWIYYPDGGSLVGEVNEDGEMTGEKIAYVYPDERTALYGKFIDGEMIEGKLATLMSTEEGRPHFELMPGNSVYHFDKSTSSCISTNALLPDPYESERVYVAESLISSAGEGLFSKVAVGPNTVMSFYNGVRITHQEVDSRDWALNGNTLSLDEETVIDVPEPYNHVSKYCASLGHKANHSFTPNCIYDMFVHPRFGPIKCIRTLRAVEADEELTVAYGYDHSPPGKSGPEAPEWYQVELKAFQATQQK
Put plainly: Western blot of SET7/9 protein level in 22Rv1 cells. In kind it is cell-based. Particulars: indicated concentration, 24 h, WB. In a few lines: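 22Rv1 cells were treated with the test compound at the indicated concentrations for 24 h. Cells were lysed in RIPA containing protease inhibitor cocktail, and protein was resolved by SDS-PAGE and transferred to PVDF. Primary antibody was applied overnight at 4 °C, with β-actin as loading control. Blots are representative of two independent experiments.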
A general note: Immunoblotting shows a protein as a band on a membrane.

A short description of data set [1]: Mouse PK study, single IP administration. In kind it is in vivo. The conditions noted are these: C57BL/6 mice.
The next data set has as its target T2, G9a (Homo sapiens, UniProt Q96KQ7).
T2 sequence (Q96KQ7 1-1210): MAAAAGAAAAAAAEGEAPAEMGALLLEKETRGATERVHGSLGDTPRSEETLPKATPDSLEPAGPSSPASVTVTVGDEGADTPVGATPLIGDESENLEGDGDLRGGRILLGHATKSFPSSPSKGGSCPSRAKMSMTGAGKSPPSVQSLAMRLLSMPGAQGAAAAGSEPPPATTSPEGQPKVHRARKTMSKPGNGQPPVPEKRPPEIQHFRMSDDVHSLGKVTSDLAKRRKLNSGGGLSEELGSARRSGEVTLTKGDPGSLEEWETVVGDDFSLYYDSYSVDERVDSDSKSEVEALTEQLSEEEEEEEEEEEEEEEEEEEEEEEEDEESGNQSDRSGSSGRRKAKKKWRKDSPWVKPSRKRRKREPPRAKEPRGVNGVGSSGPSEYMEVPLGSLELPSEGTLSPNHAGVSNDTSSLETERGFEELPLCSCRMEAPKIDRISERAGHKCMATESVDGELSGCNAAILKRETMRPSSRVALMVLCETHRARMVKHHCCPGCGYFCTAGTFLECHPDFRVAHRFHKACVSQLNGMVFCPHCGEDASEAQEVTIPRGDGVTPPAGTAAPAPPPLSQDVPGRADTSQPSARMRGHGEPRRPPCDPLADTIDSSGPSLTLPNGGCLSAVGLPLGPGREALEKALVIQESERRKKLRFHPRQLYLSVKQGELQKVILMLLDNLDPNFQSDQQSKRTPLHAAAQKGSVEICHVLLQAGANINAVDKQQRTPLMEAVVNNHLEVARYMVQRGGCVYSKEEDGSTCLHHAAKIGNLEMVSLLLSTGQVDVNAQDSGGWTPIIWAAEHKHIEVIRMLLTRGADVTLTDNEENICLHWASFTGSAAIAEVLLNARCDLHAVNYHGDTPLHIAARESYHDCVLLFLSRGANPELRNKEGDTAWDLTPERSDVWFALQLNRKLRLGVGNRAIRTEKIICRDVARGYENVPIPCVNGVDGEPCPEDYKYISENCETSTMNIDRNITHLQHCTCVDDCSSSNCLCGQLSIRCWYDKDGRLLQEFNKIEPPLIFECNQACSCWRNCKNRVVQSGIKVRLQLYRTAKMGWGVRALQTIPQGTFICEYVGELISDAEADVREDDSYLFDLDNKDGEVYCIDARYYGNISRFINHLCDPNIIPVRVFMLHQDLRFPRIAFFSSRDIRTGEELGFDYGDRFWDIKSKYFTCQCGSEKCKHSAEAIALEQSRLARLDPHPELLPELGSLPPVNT
The experiment in a line: G9a radioactive methyltransferase assay. In kind it is biochemical. The conditions noted are these: indicated concentrations, duplicate (Figure 4B). The method, boiled down: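 Enzyme activity was measured with a radioisotope-based MT HotSpot methyltransferase assay run by a contract laboratory. Test compounds were run at the indicated concentrations, in duplicate. Data are mean ± SD of the two duplicate experiments.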

Broadly, the Cmax is the highest concentration seen after dosing.

Where only a bound is given, the exact number is not on record here.

In the case of `COc1cc2c(NC3CCN(CCCC(=O)NCCCCCCCCCCCC(=O)N[C@H](C(=O)N4C[C@H](O)C[C@H]4C(=O)NCc4ccc(-c5scnc5C)cc4)C(C)(C)C)CC3)nc(N3CCC(F)(F)CC3)nc2cc1OCCCN1CCCC1` [Compound 10, (2S,4R)-1-((S)-2-(12-(4-(4-((2-(4,4-difluoropiperidin-1-yl)-6-methoxy-7-(3-(pyrrolidin-1-yl)propoxy)quinazolin-4-yl)amino)piperidin-1-yl)butanamido)dodecanamido)-3,3-dimethylbutanoyl)-4-hydroxy-N-(4-(4-methylthiazol-5-yl)benzyl)pyrrolidine-2-carboxamide], the “inhibition of 22Rv1 cell colony formation” value with 22Rv1 cells is “able to inhibit”. Further, the SET7/9 degradation entry at SET7/9 was “cannot induce the degradation”. Also, the Cmax in data set [1] (IP, 50 mg/kg, plasma, HCl salt form) was 27 ± 0.6 µM. In addition, in data set [1] (IP, 50 mg/kg, up to 8 h), the “plasma exposure levels maintained up to 8 h” value is more than 5 µM. Also, in data set [1] (single IP 50 mg/kg), the “clinical signs in the PK study” value is given as “no clinical signs were observed” and the “tolerability in the PK study” value was “well tolerated”. Moreover, the “inhibition of G9a enzymatic activity” value at G9a is on record as “similarly inhibited”.
